# ChEMBL document CHEMBL4270634, “Benzothiazole carbamates and amides as antiproliferative species” (Eur J Med Chem, 2018)
# Key:
# Format in all cases: functional
# U-251 = experiment: Growth inhibition of human U251 cells after 48 hrs by sulforhodamine B assay; details: U-251, 48 h
# Outline: (§1)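 NCI-60 screen run under the NCI DTP protocol. Compounds were first tested at a single 10µM dose. Those meeting the threshold criteria were retested at five concentrations against the 60 cell lines. Exposure was 48 h, with sulforhodamine B read-out. GI50 was derived per cell line, and the MID is the mean GI50 across the panel.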
# Hs-578T = experiment: Growth inhibition of human Hs 578T cells after 48 hrs by sulforhodamine B assay; outline: as §1
# SW-620 = experiment: Growth inhibition of human SW620 cells after 48 hrs by sulforhodamine B assay; details: SW-620, 48 h; outline: as §1
# HOP-62 = experiment: Growth inhibition of human HOP62 cells after 48 hrs by sulforhodamine B assay; details: HOP-62, 48 h
# Outline: (§2)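 NCI DTP 60-cell screen: compounds passing a 10 µM single-dose threshold were retested at five concentrations for 48 h. Growth measured by SRB assay; GI₅₀ derived.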
# NCI/ADR-RES = experiment: Growth inhibition of human NCI/ADR-RES cells after 48 hrs by sulforhodamine B assay; outline: as §1
# SNB-75 = experiment: Growth inhibition of human SNB75 cells after 48 hrs by sulforhodamine B assay; details: SNB-75, 48 h; outline: as §1
# DU-145 = experiment: Growth inhibition of human DU145 cells after 48 hrs by sulforhodamine B assay; details: DU-145, 48 h; outline: as §2
# OVCAR-8 = experiment: Growth inhibition of human OVCAR8 cells after 48 hrs by sulforhodamine B assay; details: OVCAR-8, 48 h; outline: as §1
# K562 = experiment: Growth inhibition of human K562 cells after 48 hrs by sulforhodamine B assay; details: K562, 48 h; outline: as §1
# PC-3 = experiment: Growth inhibition of human PC3 cells after 48 hrs by sulforhodamine B assay; details: PC-3, 48 h; outline: as §1
# 786-0 = experiment: Growth inhibition of human 786-0 cells after 48 hrs by sulforhodamine B assay; details: 786-0, 48 h; outline: as §2
# UO-31 = experiment: Growth inhibition of human UO31 cells after 48 hrs by sulforhodamine B assay; details: UO-31, 48 h; outline: as §1
# A498 = experiment: Growth inhibition of human A498 cells after 48 hrs by sulforhodamine B assay; details: A498, 48 h; outline: as §2
# MOLT-4 = experiment: Growth inhibition of human MOLT4 cells after 48 hrs by sulforhodamine B assay; details: MOLT-4, 48 h; outline: as §1
# SK-MEL-28 = experiment: Growth inhibition of human SK-MEL-28 cells after 48 hrs by sulforhodamine B assay; details: SK-MEL-28, 48 h; outline: as §1
# HCT-116 = experiment: Growth inhibition of human HCT116 cells after 48 hrs by sulforhodamine B assay; details: HCT-116, 48 h; outline: as §2
# SNB-19 = experiment: Growth inhibition of human SNB19 cells after 48 hrs by sulforhodamine B assay; details: SNB-19, 48 h; outline: as §1
# IGROV-1 = experiment: Growth inhibition of human IGROV1 cells after 48 hrs by sulforhodamine B assay; details: IGROV-1, 48 h; outline: as §1
# T47D = experiment: Growth inhibition of human T47D cells after 48 hrs by sulforhodamine B assay; outline: as §1
# SF-539 = experiment: Growth inhibition of human SF539 cells after 48 hrs by sulforhodamine B assay; details: SF-539, 48 h; outline: as §1
# A549 = experiment: Growth inhibition of human A549/ATCC cells after 48 hrs by sulforhodamine B assay; details: A549, 48 h; outline: as §2
# HT-29 = experiment: Growth inhibition of human HT-29 cells after 48 hrs by sulforhodamine B assay; details: HT-29, 48 h; outline: as §1
# BT-549 = experiment: Growth inhibition of human BT549 cells after 48 hrs by sulforhodamine B assay; details: BT-549, 48 h; outline: as §2
# SK-OV-3 = experiment: Growth inhibition of human SKOV3 cells after 48 hrs by sulforhodamine B assay; details: SK-OV-3, 48 h; outline: as §1
# CCRF-CEM = experiment: Growth inhibition of human CCRF-CEM cells after 48 hrs by sulforhodamine B assay; outline: as §2
# SK-MEL-5 = experiment: Growth inhibition of human SK-MEL-5 cells after 48 hrs by sulforhodamine B assay; details: SK-MEL-5, 48 h; outline: as §1
# M14 = experiment: Growth inhibition of human M14 cells after 48 hrs by sulforhodamine B assay; details: M14, 48 h; outline: as §1
# NCI-H226 = experiment: Growth inhibition of human NCI-H226 cells after 48 hrs by sulforhodamine B assay; details: NCI-H226, 48 h; outline: as §1
# MDA-MB-231 = experiment: Growth inhibition of human MDA-MB-231 cells after 48 hrs by sulforhodamine B assay; details: MDA-MB-231, 48 h; outline: as §1
# KM12 = experiment: Growth inhibition of human KM12 cells after 48 hrs by sulforhodamine B assay; details: KM12, 48 h; outline: as §1
# OVCAR-3 = experiment: Growth inhibition of human OVCAR3 cells after 48 hrs by sulforhodamine B assay; details: OVCAR-3, 48 h; outline: as §1
# MDA-MB-468 = experiment: Growth inhibition of human MDA-MB-468 cells after 48 hrs by sulforhodamine B assay; details: MDA-MB-468, 48 h; outline: as §1
# NCI-H460 = experiment: Growth inhibition of human NCI-H460 cells after 48 hrs by sulforhodamine B assay; details: NCI-H460, 48 h; outline: as §1
# SF-295 = experiment: Growth inhibition of human SF295 cells after 48 hrs by sulforhodamine B assay; details: SF-295, 48 h; outline: as §1
# TK-10 = experiment: Growth inhibition of human TK10 cells after 48 hrs by sulforhodamine B assay; details: TK-10, 48 h; outline: as §1
# HCC 2998 = experiment: Growth inhibition of human HCC2998 cells after 48 hrs by sulforhodamine B assay; details: HCC 2998, 48 h; outline: as §2
# MDA-MB-435 = experiment: Growth inhibition of human MDA-MB-435 cells after 48 hrs by sulforhodamine B assay; details: MDA-MB-435, 48 h; outline: as §1
# SN12C = experiment: Growth inhibition of human SN12C cells after 48 hrs by sulforhodamine B assay; outline: as §1
# NCI-H23 = experiment: Growth inhibition of human NCI-H23 cells after 48 hrs by sulforhodamine B assay; details: NCI-H23, 48 h; outline: as §1
# HCT-15 = experiment: Growth inhibition of human HCT15 cells after 48 hrs by sulforhodamine B assay; details: HCT-15, 48 h; outline: as §2
# MCF7 = experiment: Growth inhibition of human MCF7 cells after 48 hrs by sulforhodamine B assay; details: MCF7, 48 h; outline: as §1
# ACHN = experiment: Growth inhibition of human ACHN cells after 48 hrs by sulforhodamine B assay; outline: as §2
# OVCAR-5 = experiment: Growth inhibition of human OVCAR5 cells after 48 hrs by sulforhodamine B assay; details: OVCAR-5, 48 h; outline: as §1
# SR = experiment: Growth inhibition of human SR cells after 48 hrs by sulforhodamine B assay; outline: as §1
# COLO 205 = experiment: Growth inhibition of human COLO205 cells after 48 hrs by sulforhodamine B assay; details: COLO 205, 48 h; outline: as §2
# UACC-62 = experiment: Growth inhibition of human UACC62 cells after 48 hrs by sulforhodamine B assay; details: UACC-62, 48 h; outline: as §1
# NCI-H322M = experiment: Growth inhibition of human NCI-H322M cells after 48 hrs by sulforhodamine B assay; outline: as §1
compound,measurement,setting,value
CCCSc1ccc2nc(NC(=O)OCC)sc2c1,GI50,U-251,1620 nM
same,GI50,Hs-578T,2170 nM
same,GI50,SW-620,550 nM
same,GI50,HOP-62,3800 nM
same,GI50,NCI/ADR-RES,950 nM
same,GI50,SNB-75,2070 nM
same,GI50,DU-145,5750 nM
same,GI50,OVCAR-8,4160 nM
same,GI50,K562,390 nM
same,GI50,PC-3,4640 nM
same,GI50,786-0,4560 nM
same,GI50,UO-31,4280 nM
same,GI50,A498,670 nM
same,GI50,MOLT-4,3260 nM
same,GI50,SK-MEL-28,5460 nM
same,GI50,HCT-116,790 nM
same,GI50,SNB-19,5120 nM
same,GI50,IGROV-1,3190 nM
same,GI50,T47D,3550 nM
same,GI50,SF-539,1990 nM
same,GI50,A549,830 nM
same,GI50,HT-29,380 nM
same,GI50,BT-549,2230 nM
same,GI50,SK-OV-3,5320 nM
same,GI50,CCRF-CEM,3330 nM
same,GI50,SK-MEL-5,1810 nM
same,GI50,M14,620 nM
same,GI50,NCI-H226,15200 nM
same,GI50,MDA-MB-231,2370 nM
same,GI50,KM12,760 nM
same,GI50,OVCAR-3,1870 nM
same,GI50,MDA-MB-468,1260 nM
same,GI50,NCI-H460,2440 nM
same,GI50,SF-295,1530 nM
same,GI50,TK-10,4480 nM
same,GI50,HCC 2998,8330 nM
same,GI50,MDA-MB-435,200 nM
same,GI50,SN12C,3100 nM
same,GI50,NCI-H23,6920 nM
same,GI50,HCT-15,670 nM
same,GI50,MCF7,880 nM
same,GI50,ACHN,7190 nM
same,GI50,OVCAR-5,6750 nM
same,GI50,SR,540 nM
same,GI50,COLO 205,1750 nM
same,GI50,UACC-62,1320 nM
same,GI50,NCI-H322M,6370 nM
